# ChEMBL document CHEMBL4196113, “Discovery of a First-in-Class Gut-Restricted RET Kinase Inhibitor as a Clinical Candidate for the Treatment of IBS” (ACS Med Chem Lett, 2018)
# pIC50, pKd: −log10 of the molar value. Active and inactive are the calls of the source. No cut-off for these calls is given here.
# Columns and labels:
# Salmonella typhimurium = test: Genotoxicity in Salmonella typhimurium TA98 by Ames test; type: toxicity, organism-based; settings: salmonella enterica subsp. enterica serovar typhimurium
# Rattus norvegicus = test: Reduction in acetic acid-induced acute visceral afferent neuron sensitization in Sprague-Dawley rat acute colonic hypersensitivity model assessed as decrease in visceromotor response to colorectal distension by measuring number of abdominal contractions at 10 mg/kg, po bid administered for 3.5 days followed by acetic acid induction for 60 mins administered 5 mins post last compound dose and measured for 10 mins; type: functional, organism-based
# Procedure, shortened: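 Acetic acid enema at low concentration gave a transient, noninflammatory sensitization of colonic afferents. Colorectal distension then evoked a visceromotor response, scored visually as abdominal contractions. Rats (n = 7 per group) were dosed orally at 10 mg/kg twice daily for 3.5 days and compared with acetic acid/vehicle controls. Analysis used repeated-measure two-way ANOVA with Bonferroni post-test.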
# [1] = molecular target: T1, Epithelial discoidin domain-containing receptor 1 (Rattus norvegicus, UniProt Q63474); test: Binding affinity to DDR1 in Sprague-Dawley rat colon tissue cell lysate using sepharose beads incubated for 45 mins by LC-MS/MS based chemoproteomics assay
# T1 sequence (Q63474 whole entry): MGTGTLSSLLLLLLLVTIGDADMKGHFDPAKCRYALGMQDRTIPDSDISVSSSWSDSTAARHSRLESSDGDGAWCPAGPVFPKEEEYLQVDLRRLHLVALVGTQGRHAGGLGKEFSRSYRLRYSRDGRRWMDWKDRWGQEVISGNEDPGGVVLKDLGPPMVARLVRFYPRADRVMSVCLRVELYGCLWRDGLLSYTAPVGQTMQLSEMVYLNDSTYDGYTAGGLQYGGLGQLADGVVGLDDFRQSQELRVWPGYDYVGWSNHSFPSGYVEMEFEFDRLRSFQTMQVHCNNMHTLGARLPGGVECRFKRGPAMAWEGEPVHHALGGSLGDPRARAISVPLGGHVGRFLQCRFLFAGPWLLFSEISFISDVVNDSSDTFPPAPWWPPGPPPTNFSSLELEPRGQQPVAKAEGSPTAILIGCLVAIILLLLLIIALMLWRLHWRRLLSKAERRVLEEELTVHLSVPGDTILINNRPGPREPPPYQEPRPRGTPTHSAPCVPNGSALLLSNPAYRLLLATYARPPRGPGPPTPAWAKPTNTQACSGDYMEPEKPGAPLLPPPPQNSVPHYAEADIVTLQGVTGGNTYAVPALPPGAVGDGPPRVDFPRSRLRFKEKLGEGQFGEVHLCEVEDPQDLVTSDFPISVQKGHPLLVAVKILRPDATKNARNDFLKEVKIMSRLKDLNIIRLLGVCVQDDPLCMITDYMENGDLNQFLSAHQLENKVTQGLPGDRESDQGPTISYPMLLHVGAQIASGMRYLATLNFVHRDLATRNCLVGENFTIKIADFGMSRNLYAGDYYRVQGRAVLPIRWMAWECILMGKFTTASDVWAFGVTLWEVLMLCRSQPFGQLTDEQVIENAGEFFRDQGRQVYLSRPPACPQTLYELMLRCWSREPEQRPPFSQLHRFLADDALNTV
# Procedure, shortened: (§1)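 Colon tissue was isolated from rats and analysed by kinobead chemoproteomics. Compound competed with the beads for kinase binding. Apparent affinity is reported as pKdapp and converted to Kd.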
# [2] = Tmax in duodenum of Sprague-Dawley rat at 10 mg/kg, po bid administered 7 doses over 3.5 days; type: ADME, organism-based
# Procedure, shortened: (§2)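 Satellite rats from the colonic hypersensitivity dosing regimen received 10 mg/kg orally twice daily, seven doses over 3.5 days. Concentrations were measured in colon contents, duodenum, jejunum, ileum, colon tissue homogenate and plasma. Cmax (ng/mL) and Tmax (h) were taken from the full time–concentration profiles.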
# [3] = Tmax in jejunum of Sprague-Dawley rat at 10 mg/kg, po bid administered 7 doses over 3.5 days; type: ADME, organism-based; procedure, shortened: as §2
# [4] = Solubility of the compound in FaSSIF after 4 hrs; type: physicochemical
# Procedure, shortened: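 Solubility was measured in fasted state simulated intestinal fluid after 4 h.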
# [5] = Binding affinity to DDR2 in Sprague-Dawley rat colon tissue cell lysate using sepharose beads incubated for 45 mins by LC-MS/MS based chemoproteomics assay; procedure, shortened: as §1
# [6] = Cmax in ileum of Sprague-Dawley rat at 10 mg/kg, po bid administered 7 doses over 3.5 days; type: ADME, organism-based; parameters: dose 10 mg/kg, route oral; procedure, shortened: as §2
# [7] = Tmax in colon contents of Sprague-Dawley rat at 10 mg/kg, po bid administered 7 doses over 3.5 days; type: ADME, organism-based, Colon content; procedure, shortened: as §2
# [8] = Tmax in ileum of Sprague-Dawley rat at 10 mg/kg, po bid administered 7 doses over 3.5 days; type: ADME, organism-based; procedure, shortened: as §2
# [9] = Cmax in colon of Sprague-Dawley rat at 10 mg/kg, po bid administered 7 doses over 3.5 days; type: ADME, organism-based; parameters: dose 10 mg/kg, route oral; procedure, shortened: as §2
# [10] = Solubility of the compound by CLND method; type: physicochemical
# Procedure, shortened: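 Kinetic solubility was measured by chemiluminescent nitrogen detection.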
# [11] = Cmax in duodenum of Sprague-Dawley rat at 10 mg/kg, po bid administered 7 doses over 3.5 days; type: ADME, organism-based; parameters: dose 10 mg/kg, route oral; procedure, shortened: as §2
# [12] = Cmax in colon contents of Sprague-Dawley rat at 10 mg/kg, po bid administered 7 doses over 3.5 days; type: ADME, organism-based, Colon content; parameters: dose 10 mg/kg, route oral; procedure, shortened: as §2
# [13] = Tmax in colon of Sprague-Dawley rat at 10 mg/kg, po bid administered 7 doses over 3.5 days; type: ADME, organism-based; procedure, shortened: as §2
# [14] = Tmax in plasma of Sprague-Dawley rat at 10 mg/kg, po bid administered 7 doses over 3.5 days; type: ADME, organism-based; procedure, shortened: as §2
# [15] = AUC in Sprague-Dawley rat at 0.06 mg/kg, iv administered via bolus; type: ADME, organism-based; settings: in vivo
# Procedure, shortened: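 Male Sprague–Dawley rats received a single IV bolus. Compound was formulated as a clear solution at 0.04 mg/mL in DMSO/6% HP-beta-CD (5:95), pH 7. AUC was derived from the plasma concentration–time curve.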
# [16] = Cmax in jejunum of Sprague-Dawley rat at 10 mg/kg, po bid administered 7 doses over 3.5 days; type: ADME, organism-based; parameters: dose 10 mg/kg, route oral; procedure, shortened: as §2
# [17] = Cmax in plasma of Sprague-Dawley rat at 10 mg/kg, po bid administered 7 doses over 3.5 days; type: ADME, organism-based; parameters: dose 10 mg/kg, route oral; procedure, shortened: as §2
# [18] = molecular target: Proto-oncogene tyrosine-protein kinase receptor Ret (Rattus norvegicus, UniProt G3V9H8); test: Binding affinity to RET in Sprague-Dawley rat colon tissue cell lysate using sepharose beads incubated for 45 mins by LC-MS/MS based chemoproteomics assay; procedure, shortened: as §1
# [19] = molecular target: Vascular endothelial growth factor receptor 2 (Homo sapiens, UniProt P35968); test: Inhibition of human KDR using cisbio TK biotin-peptide as substrate preincubated for 30 mins followed by substrate addition measured after 30 mins by HTRF assay
# Sequence of Vascular endothelial growth factor receptor 2 (P35968 whole entry): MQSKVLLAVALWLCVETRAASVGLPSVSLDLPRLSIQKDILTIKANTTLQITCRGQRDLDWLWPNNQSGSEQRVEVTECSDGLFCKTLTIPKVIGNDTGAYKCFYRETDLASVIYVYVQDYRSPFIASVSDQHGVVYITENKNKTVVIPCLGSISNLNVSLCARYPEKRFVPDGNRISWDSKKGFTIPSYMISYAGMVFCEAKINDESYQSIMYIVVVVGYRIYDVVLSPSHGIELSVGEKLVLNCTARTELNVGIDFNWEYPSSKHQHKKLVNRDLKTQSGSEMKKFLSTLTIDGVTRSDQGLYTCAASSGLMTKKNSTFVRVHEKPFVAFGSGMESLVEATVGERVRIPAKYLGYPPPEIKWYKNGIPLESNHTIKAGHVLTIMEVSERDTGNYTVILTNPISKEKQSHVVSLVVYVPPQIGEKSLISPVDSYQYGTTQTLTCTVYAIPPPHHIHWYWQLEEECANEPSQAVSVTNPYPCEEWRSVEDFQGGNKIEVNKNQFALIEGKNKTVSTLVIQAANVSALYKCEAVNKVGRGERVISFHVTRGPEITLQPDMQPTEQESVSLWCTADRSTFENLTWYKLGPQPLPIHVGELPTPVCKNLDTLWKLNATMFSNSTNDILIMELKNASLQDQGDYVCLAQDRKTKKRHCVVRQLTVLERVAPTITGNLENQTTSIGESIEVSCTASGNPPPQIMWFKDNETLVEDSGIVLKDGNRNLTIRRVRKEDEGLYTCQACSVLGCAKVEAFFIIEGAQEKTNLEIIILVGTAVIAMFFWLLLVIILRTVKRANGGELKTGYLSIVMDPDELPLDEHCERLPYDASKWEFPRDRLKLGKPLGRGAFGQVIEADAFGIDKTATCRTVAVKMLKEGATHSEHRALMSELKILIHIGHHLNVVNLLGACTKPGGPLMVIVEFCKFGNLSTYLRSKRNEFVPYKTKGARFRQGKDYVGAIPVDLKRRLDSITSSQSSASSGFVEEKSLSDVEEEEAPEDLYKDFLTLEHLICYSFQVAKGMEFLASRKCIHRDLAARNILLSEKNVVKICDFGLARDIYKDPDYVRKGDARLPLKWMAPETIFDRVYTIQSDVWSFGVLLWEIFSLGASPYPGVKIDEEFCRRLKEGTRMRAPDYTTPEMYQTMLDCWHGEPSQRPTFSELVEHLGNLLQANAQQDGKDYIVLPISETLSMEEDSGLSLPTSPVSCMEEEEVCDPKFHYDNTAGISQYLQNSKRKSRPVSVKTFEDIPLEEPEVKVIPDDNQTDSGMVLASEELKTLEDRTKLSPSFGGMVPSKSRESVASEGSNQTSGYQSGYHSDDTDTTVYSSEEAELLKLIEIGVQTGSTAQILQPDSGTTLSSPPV
# Sequence of Proto-oncogene tyrosine-protein kinase receptor Ret (G3V9H8 whole entry): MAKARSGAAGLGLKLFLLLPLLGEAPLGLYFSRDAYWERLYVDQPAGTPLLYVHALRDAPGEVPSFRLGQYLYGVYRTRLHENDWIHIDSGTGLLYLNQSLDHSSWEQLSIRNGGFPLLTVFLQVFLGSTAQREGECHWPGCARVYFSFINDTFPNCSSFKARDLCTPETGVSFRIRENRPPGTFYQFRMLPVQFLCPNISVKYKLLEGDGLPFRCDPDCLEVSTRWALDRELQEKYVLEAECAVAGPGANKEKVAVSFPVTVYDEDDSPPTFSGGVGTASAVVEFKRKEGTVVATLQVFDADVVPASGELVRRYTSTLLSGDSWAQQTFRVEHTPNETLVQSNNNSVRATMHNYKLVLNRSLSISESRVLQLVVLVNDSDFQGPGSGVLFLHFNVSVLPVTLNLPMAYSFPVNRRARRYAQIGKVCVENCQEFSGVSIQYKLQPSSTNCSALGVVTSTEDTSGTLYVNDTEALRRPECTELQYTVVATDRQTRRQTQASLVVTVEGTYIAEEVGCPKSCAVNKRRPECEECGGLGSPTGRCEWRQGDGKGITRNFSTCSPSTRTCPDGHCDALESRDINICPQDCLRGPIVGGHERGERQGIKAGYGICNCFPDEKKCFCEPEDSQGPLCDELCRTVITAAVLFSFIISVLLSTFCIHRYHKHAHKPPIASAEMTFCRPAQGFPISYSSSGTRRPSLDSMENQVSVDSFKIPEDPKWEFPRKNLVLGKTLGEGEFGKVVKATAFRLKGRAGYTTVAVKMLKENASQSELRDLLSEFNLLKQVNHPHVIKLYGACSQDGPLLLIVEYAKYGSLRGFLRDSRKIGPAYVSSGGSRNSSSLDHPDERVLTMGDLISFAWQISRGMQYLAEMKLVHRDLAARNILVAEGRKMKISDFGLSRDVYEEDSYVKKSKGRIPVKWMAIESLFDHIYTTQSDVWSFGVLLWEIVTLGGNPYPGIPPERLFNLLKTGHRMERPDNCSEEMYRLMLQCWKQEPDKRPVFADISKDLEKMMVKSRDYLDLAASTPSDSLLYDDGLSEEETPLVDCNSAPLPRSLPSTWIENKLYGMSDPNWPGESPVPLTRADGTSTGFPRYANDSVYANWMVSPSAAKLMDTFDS
structure (smiles),measurement,setting,value
CCOc1cc(-c2ccc(N)c(F)c2)c[nH]c1=O,Activity,Salmonella typhimurium,Toxic
CCOc1cc(=O)[nH]cc1-c1ccc(CC(=O)Nc2cc(C(C)(C)C(F)(F)F)on2)c(F)c1 [GSK-3179106],Activity,Rattus norvegicus,Active
same,pKd,[1],7.40
same,Tmax,[2],0 h
same,Tmax,[3],1 h
same,solubility at 4 h,[4],0.4 µg/mL
same,pKd,[5],7.05
same,Activity,Salmonella typhimurium,Non-Toxic
same,Cmax,[6],5520 ng/mL
same,Tmax,[7],7 h
same,Tmax,[8],2 h
same,Cmax,[9],3360 ng/mL
same,solubility kinetic,[10],21 µM
same,Cmax,[11],15700 ng/mL
same,Cmax,[12],288000 ng/mL
same,Tmax,[13],7 h
same,Tmax,[14],4 h
same,AUC,[15],102 ng·h/mL
same,Cmax,[16],12800 ng/mL
same,Cmax,[17],40 ng/mL
same,pKd,[18],7.70
CCOc1cc(-c2ccc(N)cc2)c[nH]c1=O,Activity,Salmonella typhimurium,Toxic
COc1cc(-c2ccc(N)c(F)c2)c[nH]c1=O,Activity,Salmonella typhimurium,Toxic
CC(C)(c1cc(N)no1)C(F)(F)F,Activity,Salmonella typhimurium,Non-Toxic
CCN1CCN(Cc2ccc(NC(=O)Nc3ccc(-c4ccnc(NC)c4)cc3)cc2C(F)(F)F)CC1,pIC50,[19],< 6.00
CCN1CCN(Cc2ccc(N)cc2C(F)(F)F)CC1,Activity,Salmonella typhimurium,Toxic
